Hits are enriched below; roughly 6.6% of the tested compounds scored in any of these assays.
H69AR growth 86K: proliferation blockers of H69AR lung cancer cells, primary screen, cell-based, human, 86K library; H69AR lung tumor viability, ATP luminescence, 72 h; stronger effect = lower value; viability, % at 10 µM; hit rate 6% among 85,000; AID 598, 2007;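 active = viability at or below 40%; inactive = viability above 40%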;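 note: multidrug resistant small cell line overexpressing MRP-1 efflux transporter; 100% = mean luminescence of untreated control wells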
Jurkat tox 60K: cytotoxicity toward Jurkat T cells, primary screen, cytotoxicity control, cell-based, Jurkat E6.1, 60K MLSMR library. AID 463, 2006. inhibition, % at 4 µM. hit rate 1.2% among 56,000. Jurkat E6.1 viability, ATP luminescence, 48 h;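 active = inhibition above the mean inhibition of all tested compounds plus 3 SD, cut at about 28% in these data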
Fibroblast inh: antiproliferative effect on LL 47 fibroblasts – human, LL 47 cells, CellTiter-Glo luminescence, primary screen. LL 47 human lung fibroblast viability, ATP luminescence; stronger effect = lower value. hit rate 1.1% among 85,000. viability, % at 10 µM;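 active = viability at or below 50% in the single dose screen; inactive = viability above 50%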;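 note: compound exposure lasted 72 h before the ATP readout; 100% = median luminescence of untreated cell-only wells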
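Test system: LL 47 human lung fibroblasts / Incubation: 72 h compound exposure at 37 °C after overnight plating / Technique: luminescent ATP detection, CellTiter-Glo / Compound dosing: 0.1% DMSO in all compound wells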
HUVEC prolif 384: inhibitors of HUVEC proliferation, primary screen, cell-based, 384-well. CellTiter-Glo luminescence, 72 h; stronger effect = lower value. viability, % at 10 µM (by protocol). hit rate 1.1% among 86,000;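 active = viability at or below 30%; inactive = viability above 30%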;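 note: 100% = median luminescence of DMSO-only cell control wells on each plate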
* marks the source's active call; other numbers are inactive results; / = not tested or not shown.

SMILES	H69AR growth 86K	Jurkat tox 60K	Fibroblast inh	HUVEC prolif 384
CC(C)C[C@H](NC(=O)OC(C)(C)C)c1nnc(SCc2ccccc2)o1	98	/	96	99
CC1=C(C(=O)OCc2ccc3c(c2)OCO3)C(c2ccccc2)NC(=O)N1 (centres undefined)	23*	38*	82	26*
COc1cccc(OCC(=O)Nc2c(C(=O)Nc3ccc(OC)cc3OC)oc3ccccc23)c1	21*	-5	77	32
CCc1ccc2c(CN(CC)Cc3nc4ccccc4c(=O)[nH]3)cc(=O)oc2c1	36*	-3	90	83
N#C/C(=C/c1ccc(N2CCCCCC2)o1)c1cccc(F)c1	37*	/	87	95
CC1CCN(S(=O)(=O)c2ccc(NC(=O)Cn3nnc(-c4ccccc4)n3)cc2)CC1	19*	0	29*	30
CCOC(=O)C(=O)/C(C#N)=C/Nc1ccccc1	99	/	103	94
COc1ccc(Cl)c(N2CCN(CCCNC(=O)Nc3ccc(C)cc3)CC2)c1	90	2	93	10*
CN(C)c1ccc(C2C3C(=O)NC(=O)C3ON2c2ccc(Cl)cc2)cc1 (centres undefined)	100	-2	102	99
CC(=O)Nc1nc(-c2cccs2)cs1	88	4	95	89
COc1ccc(Nc2nc(-c3sc(NC(C)=O)nc3C)cs2)cc1	13*	/	73	36
COC(=O)CSc1nc(NC#N)nc(NC(C)C)n1	98	/	100	95
COCc1cc(C)nc(Nc2ccccc2C)c1C#N	98	4	84	91
CCOc1ccccc1C(=O)NC(C)c1ccc2c(c1)OCO2 (centres undefined)	24*	6	97	65
Cc1cc(C)cc(N2C(=O)CC(n3nc(C)cc3C)C2=O)c1 (centres undefined)	102	/	101	93
COC(=O)CNC(=O)C(C)NC(=O)CNC(=O)OCc1ccccc1 (centres undefined)	99	/	87	89
O=C(Nc1sc2c(c1-c1nc3ccccc3[nH]1)CCCC2)C1CCCC1	53	/	99	89
COc1ccc(OC)c(NC(=O)C2C3CC4OC(=O)C2C4C3)c1 (centres undefined)	96	-2	97	94
COC(=O)c1ccc(COC(=O)C23CC4CC(CC(O)(C4)C2)C3)o1	98	-2	106	104
Cc1onc(-c2ccccc2)c1C(=O)N1CCN(C)CC1	85	/	97	95
Cc1nn2c(c1-c1ccccc1)NC1=C(C(=O)CCC1)C2c1cccnc1 (centres undefined)	87	2	96	110
Cc1nn(-c2nc3ccccc3s2)c(N)c1Sc1ccc(F)cc1	9.7*	6	18*	59
Cc1cc(N2CCN(C(=O)c3ccco3)CC2)n2nc(C)c(-c3ccc(Cl)cc3)c2n1	16*	-1	50	34
Cc1cc2c(=O)[nH]cnc2s1	94	/	100	98
COc1ccccc1C1/C(=C(\O)c2c(C)nc3c(C)cccn23)C(=O)C(=O)N1CCCN(C)C (centres undefined)	88	-10	94	89
SMILES	H69AR growth 86K	Jurkat tox 60K	Fibroblast inh	HUVEC prolif 384
CC1CCCC(NC(=O)CN(C)S(=O)(=O)c2cccc3cccnc23)C1C (centres undefined)	78	1	97	99
Cc1ccc(-c2noc(CCC(=O)NCCN3CCc4ccccc4C3)n2)cc1	/	-4	/	/
COc1ccc(OC)c(C(=O)C2COC(=O)C2)c1 (centres undefined)	26*	7	89	49
C/C(Nc1ccccc1)=C(/C#N)C(N)=O	99	/	106	98
CCCCS/C(=C(/C#N)C(N)=O)c1cc2c([nH]1)CCCC2	5.2*	16	67	69
COc1ccccc1NC(=O)NS(=O)(=O)c1ccc(C)cc1	92	/	100	98
CCOc1ccc(C(=O)Nc2ccccc2N2CCCC2)cc1	36*	/	92	96
CN(C)c1ccnc(SCc2ccccc2Cl)c1C#N	97	5	88	99
CC1CCCC(C)N1S(=O)(=O)c1ccc(S(=O)(=O)NCc2ccccc2)cc1 (centres undefined)	36*	/	46*	90
CC1CCN(CC(=O)N2CCCc3c2c(=O)oc2ccc(OCc4ccccc4)cc32)CC1	33*	/	89	74
COc1ccc(-c2nnc(NC(=O)c3cc(Cl)ccc3Cl)o2)cc1	30*	9	76	50
COc1ccc(N(CC(=O)Nc2cc(C)ccc2OC)S(=O)(=O)c2c(C)noc2C)cc1	13*	20	82	59
CCOC(=O)C1C(=O)C=C(c2cccc(NS(C)(=O)=O)c2)CC1c1ccco1 (centres undefined)	37*	/	86	69
COCCCN1C(=O)c2[nH]nc(-c3cc(C)cc(C)c3O)c2C1c1ccc(O)c(OC)c1 (centres undefined)	78	3	90	84
Cc1ccc(-c2nnc3ccc(SCC(=O)N4CCc5ccccc54)nn23)cc1	32*	/	85	45
COC(=O)NC(=S)Nc1ccc(Oc2ccc(Cl)cc2)c(Cl)c1	48	/	93	65
CCC1=Nc2cc(C(=O)NCCCOC(C)C)ccc2Sc2ccccc21	26*	/	56	59
CC(SC1CCCC1)C(=O)NC(C)(C#N)C(C)C (centres undefined)	87	-1	89	98
O=C(Nc1nc(-c2ccccn2)cs1)C1COc2ccccc2O1 (centres undefined)	45	20	44*	32
Cc1nn(-c2ccccc2)c2sc(C(=O)N(CC(=O)NC3CCCC3)Cc3ccco3)cc12	26*	1	53	54
O=C(CN1CCN(c2ncccn2)CC1)NCCC1=CCCCC1	93	/	100	98
Cc1oc2c(c1C(=O)c1ccccc1)C(=O)C(=O)c1ccccc1-2	1.4*	/	2.1*	3.1*
CCCC(c1nnnn1C1CCCC1)N1CCN(c2ccccc2F)CC1 (centres undefined)	74	-8	94	106
Cc1sc2nc(C3CC3)nc(NCCNS(=O)(=O)c3ccccc3)c2c1C	22*	/	91	79
O=C(O)CN(CC(=O)O)CC(=O)O	99	/	90	100
SMILES	H69AR growth 86K	Jurkat tox 60K	Fibroblast inh	HUVEC prolif 384
COc1ccc(C2SCC(=O)N2CC23CC4CC(CC(C4)C2)C3)cc1 (centres undefined)	93	/	93	77
CCOc1cc(-n2cnnn2)c(OCC)cc1NC(=O)c1cc2ccc(N(CC)CC)cc2oc1=O	13*	/	86	34
CCOC(=O)c1c(NC(=O)c2c(Br)cnn2CC)sc(C)c1C	71	/	89	68
NC(=O)NC(=O)CSc1nc(-c2ccccc2)c(-c2ccccc2)n1CC1CCCO1 (centres undefined)	36*	/	95	112
Cc1ccc(C2CC2C(=O)NNC(=S)Nc2ccc(Cl)cc2)cc1 (centres undefined)	76	/	98	68
Cc1oncc1C(=O)NC(C)C	109	/	102	105
N=c1c2c(n(Cc3ccc(Cl)cc3)c3c1CCC3)CCC2	97	88*	70	86
O=C(Nc1ccc2nc(-c3cccnc3)[nH]c2c1)C12CC3CC(CC(C3)C1)C2	30*	/	48*	6.0*
